Only some compounds are listed: those with a hit (about 2.5% of all), similar ones and a draw of the others.
GSTO1 counter – blocks human GSTO1 in RBBP9 counter-screen; P78417; recombinant GSTO1, activity-based probe fluorescence polarization; inhibition, % at 5.96 µM; 300,000 compounds, 1.1% hits; AID 1974;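 active = inhibition above the campaign mean inhibition plus 3 SD, cut at about 35% in these data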
Target sequence (P78417 whole entry, looked up): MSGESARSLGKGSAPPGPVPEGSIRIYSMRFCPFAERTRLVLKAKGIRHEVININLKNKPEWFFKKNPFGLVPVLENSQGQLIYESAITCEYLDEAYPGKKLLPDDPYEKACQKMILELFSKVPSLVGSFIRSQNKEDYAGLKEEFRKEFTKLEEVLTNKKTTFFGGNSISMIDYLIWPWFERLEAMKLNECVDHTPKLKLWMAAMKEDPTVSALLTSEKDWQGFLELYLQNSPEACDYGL
PAD4 inh – PAD4 (human) enzyme inhibition; Q9UM07; recombinant PAD4, RCA probe fluorescence polarization; inhibition, % at 6.36 µM; 330,000 compounds, 0.41% hits;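 active = percent inhibition above a cutoff equal to the mean of all tested compounds plus 3 SD, cut at about 15% in these data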
TDP2 absorb – blocks human TDP2 phosphodiesterase activity. O95551. recombinant TDP2, T5PNP hydrolysis, p-nitrophenol absorbance 415 nm. inhibition, % at 12.8 µM. 370,000 compounds, 0.34% hits. AID 720702;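 active = inhibition above the mean of all tested compounds plus 3 SD, set per campaign, cut at about 25% in these data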
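System: recombinant human TDP2 / Amount: 120 nM TDP2 per well / Also added: 5 mM T5PNP chromogenic substrate / Doses: 12.8 µM single point, 1% DMSO / Incubation: 2 h at 37 °C / Detection: p-Nitrophenol epi absorbance / Evaluation: % inhibition relative to enzyme-containing and enzyme-free wells / Repeats: singlicate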
PRMT1 inh – blocks human protein arginine methyltransferase 1; recombinant PRMT1, activity-based probe fluorescence polarization; 370,000 compounds, 1.3% hits; AID 652257; inhibition, % at 2.79 µM;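 active = inhibition above about 21% made by adding two undisclosed values, limit read from the data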
Target sequence (Q99873 whole entry, looked up): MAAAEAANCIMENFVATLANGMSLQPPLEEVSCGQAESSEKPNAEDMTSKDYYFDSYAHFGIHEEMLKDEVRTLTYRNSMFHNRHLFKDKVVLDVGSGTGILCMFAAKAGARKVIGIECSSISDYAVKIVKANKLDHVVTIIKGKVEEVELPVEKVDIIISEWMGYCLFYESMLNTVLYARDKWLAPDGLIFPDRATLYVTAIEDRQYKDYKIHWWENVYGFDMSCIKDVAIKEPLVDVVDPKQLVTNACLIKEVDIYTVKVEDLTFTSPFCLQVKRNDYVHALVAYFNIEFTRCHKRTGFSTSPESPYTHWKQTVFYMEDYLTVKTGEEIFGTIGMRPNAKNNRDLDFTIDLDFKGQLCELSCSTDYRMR
eLon inh – inhibits E. coli Lon protease; 360,000 compounds, 0.42% hits; purified E. coli Lon protease, fluorescence polarization; P0A9M0; inhibition, % at 7.94 µM; in the data active = inhibition above about 13%, passing the limit was not always enough
GSTO1 inh conf – GSTO1 (human) inhibition, confirmation; AID 2176; 2,400 compounds, 54% hits; recombinant GSTO1, probe fluorescence polarization; inhibition, % at 5.96 µM; shares compounds with GSTO1 counter;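 active = inhibition above the primary screen's cutoff, its mean inhibition plus 3 SD, cut at about 35% in these data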;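 also: loss of polarization as inhibitors block binding of rhodamine sulfonate ester activity probe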
PAD4 confirm – confirmation of human PAD4 inhibitors | 1,200 compounds, 28% hits | recombinant PAD4, RCA probe fluorescence polarization | inhibition, % at 6.36 µM | shares compounds with PAD4 inh;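 active = mean inhibition across replicates above the hit cutoff set by the earlier primary screen, cut at about 15% in these data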;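 also: inhibitors block active-site labeling by the probe so polarization falls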
E coli Lon conf – E. coli Lon inhibition confirmation. shares compounds with eLon inh. purified E. coli Lon, fluorescence polarization. inhibition, % at 7.94 µM. 1,400 compounds, 31% hits. AID 602230; in the data active = inhibition above about 16%
PRMT1 inh conf – PRMT1 (human) inhibition, FP confirmation. shares compounds with PRMT1 inh. recombinant His-PRMT1, activity-based probe fluorescence polarization. inhibition, % at 2.79 µM. 3,300 compounds, 42% hits;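 active = mean inhibition across replicates above the hit cutoff derived for the earlier primary screen, cut at about 22% in these data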
TDP2 confirm – human TDP2 inhibition, confirmation; shares compounds with TDP2 absorb; recombinant human TDP2, absorbance read-out; inhibition, % at 12.8 µM; 1,100 compounds, 22% hits; in the data active = inhibition above about 25%
Of the large screens only hits and unclear results are named; the others gave an inactive call (follow-up assays come after a bar, where shown); ! = not confirmed by another sample.

CC1(C)CC(=O)C(C2(O)C(=O)NC(=O)NC2=O)=C(O)C1	GSTO1 counter 68, TDP2 absorb 53 | GSTO1 inh conf 60 | TDP2 confirm 50
O=C1NC(=O)C(Sc2ccccc2[N+](=O)[O-])C(=O)N1	GSTO1 counter 48, TDP2 absorb 51, PRMT1 inh 57 | GSTO1 inh conf inactive | TDP2 confirm 33
CCN(CCO)c1ccc(N=Cc2c(O)n(C)c(=S)[nH]c2=O)cc1	GSTO1 counter 48, PAD4 inh 40, PRMT1 inh 21 | PAD4 confirm inactive
Cc1ccccc1[N+](=O)[O-]	none (no result: GSTO1 counter)
NC(=O)c1ccc(N=Cc2c(O)n(Cc3ccco3)c(=O)[nH]c2=O)cc1	none
C[C@@]12CC[C@@H](c3cc4c(cc3C1)OCO4)N2c1ccccc1	none (no result: GSTO1 counter, PAD4 inh, eLon inh)
N#CCCC#N	none (no result: GSTO1 counter, PAD4 inh, eLon inh)
O=C(NCCN1CCC2(CC1)C(=O)NCN2c1ccccc1)c1ccc2ccccc2c1	none (no result: GSTO1 counter, PAD4 inh, eLon inh)
CC(=O)N(C)C1=Nc2ccc(Cl)cc2C(c2ccccc2)=[N+]([O-])C1	none (no result: GSTO1 counter, PAD4 inh)
C[N+]1=C(N)NC2=C3CCCCC3ONC2C1 (stereo not drawn)	none (no result: GSTO1 counter, PAD4 inh, eLon inh)
CCN(CCCl)c1cc(CN(C)C)cc(NC(=O)c2ccc(C(=O)Nc3cc(CN(C)C)cc(N(CC)CCCl)c3)cc2)c1	none (no result: GSTO1 counter, PAD4 inh)
CCn1nc(-c2ccccc2)nc2c(=O)n(C)c(=O)nc1-2	GSTO1 counter 90, PAD4 inh 68, eLon inh 83 (no result: TDP2 absorb, PRMT1 inh) | GSTO1 inh conf 92 | PAD4 confirm inactive
O=C(O)CC1OCC=C2CN3CCC45C6=CC(=O)C(=O)C([N+](=O)[O-])=C6NC4C1C2CC35 (stereo not drawn)	GSTO1 counter 79, PAD4 inh 66 (no result: TDP2 absorb, PRMT1 inh) | GSTO1 inh conf 82 | PAD4 confirm 60
CC(C)CCn1c(N)c(C(=O)NCc2cccs2)c2nc3ccccc3nc21	none (no result: TDP2 absorb, PRMT1 inh)
Cc1ccc(OC(=O)N(C)C[C@H]2OCc3cnnn3CCCC(=O)N([C@@H](C)CO)C[C@@H]2C)cc1	none (no result: GSTO1 counter, PAD4 inh, eLon inh)
CCN(CC)c1ccc(N=Cc2c(O)n(-c3cc(OC)ccc3OC)c(=O)[nH]c2=O)cc1	PAD4 inh 18 | PAD4 confirm inactive
CC(C)CCNC(=O)c1c(N)n(Cc2ccc3c(c2)OCO3)c2nc3ccccc3nc12	GSTO1 counter 40, TDP2 absorb 45 | GSTO1 inh conf 69 | TDP2 confirm inactive
CNc1ccc2oc(C[C@H]3O[C@@]4(CC[C@H]3C)O[C@H]([C@H](C)C(=O)c3ccc[nH]3)[C@H](C)C[C@H]4C)nc2c1C(=O)O	GSTO1 counter 42, PAD4 inh 57, TDP2 absorb 29, PRMT1 inh 26 | GSTO1 inh conf inactive | PAD4 confirm inactive | TDP2 confirm inactive
Oc1ccc(O)c2c1C1(Cl)C(Cl)=C(Cl)C2(Cl)C1(Cl)Cl	none (no result: GSTO1 counter, PAD4 inh)
CC[C@@H](CO)NC(=O)[C@@H]1C=C2c3cccc4c3c(cn4C)C[C@H]2N(C)C1	GSTO1 counter 48!, PAD4 inh 22!, TDP2 absorb 31!, PRMT1 inh 47! | GSTO1 inh conf inactive | PAD4 confirm inactive | PRMT1 inh conf inactive | TDP2 confirm inactive
COc1cc2c(cc1OC)-c1c(OC)c(OC)cc3c1[C@H](C2)N(C)CC3	GSTO1 counter 47, PAD4 inh 23, TDP2 absorb 74 | GSTO1 inh conf 71 | PAD4 confirm inactive | TDP2 confirm 56
CN1CC[C@@]2(C)c3cc(O)ccc3N(C)[C@@H]12	none (no result: GSTO1 counter, PAD4 inh)
CCCCNC(=O)c1c(N)n(CCCOC)c2nc3ccccc3nc12	GSTO1 counter 51, TDP2 absorb 36 | GSTO1 inh conf inactive | TDP2 confirm inactive
O=C(O)CC1OCC=C2CN3CCC45c6ccccc6NC4C1C2CC35 (stereo not drawn)	none
CCCCC1C(=O)NC(=S)N(C)C1=O (stereo not drawn)	none (no result: GSTO1 counter, PAD4 inh)
Cc1nc2c(=O)n(C)c(=O)nc-2n(C)n1	GSTO1 counter 98, PAD4 inh 77, TDP2 absorb 86 | GSTO1 inh conf 96 | PAD4 confirm 69
CN1C[C@H](O)[C@H]2C[C@@H]1c1ccccc1O2	none (no result: GSTO1 counter, PAD4 inh, eLon inh)
O=C(CN1C(=O)[C@@H](Cc2ccc(O)cc2)N=C(c2ccccc2)c2ccccc21)NC1CCCCC1	none (no result: GSTO1 counter, PAD4 inh, eLon inh)
CCC(C)n1c(O)c(C=Nc2cccc(C(F)(F)F)c2)c(=O)[nH]c1=S (stereo not drawn)	PAD4 inh 22 | PAD4 confirm inactive
CCN(CC)c1ccc(N=Cc2c(O)n(Cc3ccco3)c(=O)[nH]c2=O)cc1	PAD4 inh 16 | PAD4 confirm inactive
Nc1c(C(=O)OCC2CCCO2)c2nc3ccccc3nc2n1Cc1cccs1 (stereo not drawn)	GSTO1 counter 39, TDP2 absorb 31 | GSTO1 inh conf inactive | TDP2 confirm inactive
O=C1C(=O)c2ccccc2-c2ccccc21	GSTO1 counter 90, PAD4 inh 82, TDP2 absorb 68 | GSTO1 inh conf 94 | PAD4 confirm 76 | TDP2 confirm 90
C=C(C=O)CC1CC(O)[C@]2(C)OC3CC4OC5C[C@]6(C)O[C@]7(C)CCC8OC9C[C@]%10(C)OC%11C(C)=CC(=O)OC%11CC%10OC9C[C@@H](C)C8OC7CC6O[C@]5(C)C/C=C\C4OC3CC2O1 (stereo partly drawn)	none (no result: GSTO1 counter, PAD4 inh, eLon inh)
CNc1ccc2nc3ccccc3[n+](C)c2c1	GSTO1 counter 101, PAD4 inh 108, TDP2 absorb 46, PRMT1 inh 21, eLon inh 95 | GSTO1 inh conf 62 | PAD4 confirm 92 | E coli Lon conf 106 | TDP2 confirm 32
CC(C)OCCCNC(=O)c1c(N)n(Cc2cccs2)c2nc3ccccc3nc12	GSTO1 counter 60, PAD4 inh 52 | GSTO1 inh conf inactive | PAD4 confirm inactive
CCOC(=O)c1c(NS(=O)(=O)c2ccccc2)n(CCCOC)c2nc3ccccc3nc12	GSTO1 counter 93, PAD4 inh 79, TDP2 absorb 91 | GSTO1 inh conf 59 | PAD4 confirm inactive | TDP2 confirm 73
COCCNC(=O)c1c(N)n(CCC(C)C)c2nc3ccccc3nc12	GSTO1 counter 75, PAD4 inh 40 | GSTO1 inh conf inactive | PAD4 confirm inactive
COC(=O)c1c(N)n(Cc2ccc(OC)cc2)c2nc3ccccc3nc12	none
C[C@H]1[C@@H](OS(=O)(=O)O)C[C@@H]2C[C@H]([C@@H](O)c3cc(=O)[nH]c(=O)[nH]3)NC3=NC[C@H]1N32	none (no result: GSTO1 counter, PAD4 inh, TDP2 absorb, PRMT1 inh)
CC(C)n1c(O)c(C=NCc2cccnc2)c(=O)[nH]c1=S	none

Bioassay records as filed in PubChem.
